{"data": "Measurements pooled from the literature", "target": "LIM domain kinase 1 (LIMK1, Homo sapiens, UniProt P53667)", "note": "Compare with care: the assays were run in different laboratories."}
{"SMILES": "N#CCCc1ccc2c(c1)-c1[nH]c3ccc([N+](=O)[O-])cc3c1CC(=O)N2", "read-out": "cell-free assay", "concentration": "0.5 µM", "measurement": "remaining signal", "result": "99.9%"}
{"SMILES": "O=C(Nc1cccnn1)N1CC(C/C=C/c2cncc(Oc3ccc(C(F)(F)F)cn3)n2)C1", "read-out": "cell-free assay", "method": "competition with immobilised ligand", "concentration": "1 µM", "measurement": "remaining binding", "result": "88%"}
{"SMILES": "CCCOc1ccc(OC)c(F)c1C(=O)c1ccc(C(=O)N[C@@H]2CNC[C@H]2NC(=O)c2ccc3[nH]ncc3c2)cc1", "read-out": "enzyme activity", "mode": "inhibitor", "concentration": "10 µM", "measurement": "remaining activity", "result": "73%"}
{"SMILES": "CCN(CC)c1ccc(C2=NNC(=O)CC2C)cc1[N+](=O)[O-] (centres unmarked)", "read-out": "enzyme activity", "mode": "inhibitor", "concentration": "10 µM", "measurement": "remaining activity", "result": "93%"}
{"SMILES": "Cc1nc(Cc2cccc(C(F)(F)F)c2)sc1-c1ccc(C(N)=O)nc1", "read-out": "cell-free assay", "method": "competition with immobilised ligand", "concentration": "1 µM", "measurement": "remaining binding", "result": "100%"}
{"SMILES": "CC(C)(C)c1nc(-c2cccc(NS(=O)(=O)c3c(F)cccc3F)c2F)c(-c2ccnc(N)n2)s1", "read-out": "enzyme activity", "mode": "inhibitor", "method": "radiometric", "concentration": "1 µM", "measurement": "remaining activity", "result": "98%"}
{"SMILES": "CCN(CC)CCNC(=O)c1c(C)[nH]c(/C=C2\\C(=O)Nc3ccc(F)cc32)c1C", "read-out": "enzyme activity", "mode": "inhibitor", "concentration": "10 µM", "measurement": "inhibition", "result": "39%"}
{"SMILES": "CSc1cccnc1N1CCN(Cc2nc3ccccc3[nH]2)CC1", "read-out": "cell-free assay", "method": "competition with immobilised ligand", "concentration": "1 µM", "measurement": "remaining binding", "result": "100%"}
{"SMILES": "Cn1cnc(Br)c1C1=CN(c2ncnc3[nH]cnc23)CCS1", "read-out": "enzyme activity", "mode": "inhibitor", "method": "radiometric", "concentration": "2 µM", "measurement": "inhibition", "result": "82.8%"}
{"SMILES": "Cc1sc(C(=O)NC2COC2)cc1-n1cc(NC(=O)Nc2c(F)cccc2Cl)cn1", "read-out": "enzyme activity", "mode": "inhibitor", "concentration": "10 µM", "measurement": "remaining activity", "result": "105%"}
{"SMILES": "CNC(=O)c1cc2c(Oc3ccc(NC(=O)C4(C(=O)Nc5ccc(F)cc5)CC4)cc3)ccnc2cc1OC", "read-out": "enzyme activity", "mode": "inhibitor", "method": "radiometric", "concentration": "1 µM", "measurement": "inhibition", "result": "74%"}
{"SMILES": "CN(C)CC#Cc1ccc(OCCCc2sc(N3CCc4cccc(C(=O)Nc5nc6ccccc6s5)c4C3)nc2C(=O)O)c(F)c1", "read-out": "cell-free assay", "method": "competition with immobilised ligand", "concentration": "1 µM", "measurement": "remaining binding", "result": "97%"}
{"SMILES": "CNC(=O)c1cc(Oc2ccc(NC(=O)Nc3ccc(Cl)c(C(F)(F)F)c3)cc2)ccn1", "read-out": "enzyme activity", "mode": "inhibitor", "concentration": "0.3 µM", "measurement": "inhibition", "result": "29%"}
{"SMILES": "CN([C@@H]1CCc2c(CC(=O)O)c3ccccc3n2C1)S(=O)(=O)c1ccc(F)cc1", "read-out": "cell-free assay", "method": "competition with immobilised ligand", "concentration": "1 µM", "measurement": "remaining binding", "result": "100%"}
{"SMILES": "C[C@@H]1CCN(C(=O)CC#N)C[C@@H]1N(C)c1ncnc2[nH]ccc12", "read-out": "cell-free assay", "mode": "inhibitor", "concentration": "0.5 µM", "measurement": "remaining signal", "result": "82%"}
{"SMILES": "CCOC(=O)c1cc2cc(-c3cc(C(=O)NCc4ccc(C(=O)O)cc4)nn3C)ccc2[nH]1", "read-out": "cell-free assay", "method": "competition with immobilised ligand", "concentration": "0.1 µM", "measurement": "remaining binding", "result": "100%"}
{"SMILES": "Oc1ccc(-c2nc(-c3ccncc3)c(-c3ccc(F)cc3)[nH]2)cc1", "read-out": "cell-free assay", "concentration": "0.5 µM", "measurement": "remaining signal", "result": "91.4%"}
{"SMILES": "Cc1cnc(NC2CCOCC2)nc1-n1cnc(C(=O)NC(CN)c2cc(F)cc(Cl)c2)c1 (centres unmarked)", "read-out": "enzyme activity", "mode": "inhibitor", "method": "radiometric", "concentration": "1 µM", "measurement": "remaining activity", "result": "64%"}
{"SMILES": "Cc1cc(NC(=O)c2cccc3cc(-c4cccc5[nH]nc(N)c45)ccc23)ccc1F", "read-out": "enzyme activity", "mode": "inhibitor", "concentration": "0.1 µM", "measurement": "activity vs control", "result": "90%"}
{"SMILES": "COc1cc(Nc2c(C#N)cnc3cc(OCCCN4CCN(C)CC4)c(OC)cc23)c(Cl)cc1Cl", "read-out": "cell-free assay", "concentration": "0.5 µM", "measurement": "remaining signal", "result": "96.4%"}
